The subject of data set [1] is Rattus norvegicus. The data set is described as follows: Inhibition of (E)-1-(4-chlorophenyl)-3-(4-pyridin-2-ylpiperazin-1-yl)propan-1-one O-methyloxime-induced erectogenic effect in Wistar rat at 10 umol/kg, ip. Format: functional, organism-based.
For data set [2], the target named is D(4) dopamine receptor (Homo sapiens) (UniProt P21917). The data set is described as follows: Agonist activity at human recombinant D4.4 receptor expressed in HEK293 cells by FLIPR assay relative to dopamine.
Data set [3] deals with T1, D(2) dopamine receptor (Homo sapiens, UniProt P14416). The data set is described as follows: Antagonist activity at human recombinant D2 receptor expressed in HEK293 cells by FLIPR assay. Format: functional, cell-based.
T1 sequence (P14416 whole entry): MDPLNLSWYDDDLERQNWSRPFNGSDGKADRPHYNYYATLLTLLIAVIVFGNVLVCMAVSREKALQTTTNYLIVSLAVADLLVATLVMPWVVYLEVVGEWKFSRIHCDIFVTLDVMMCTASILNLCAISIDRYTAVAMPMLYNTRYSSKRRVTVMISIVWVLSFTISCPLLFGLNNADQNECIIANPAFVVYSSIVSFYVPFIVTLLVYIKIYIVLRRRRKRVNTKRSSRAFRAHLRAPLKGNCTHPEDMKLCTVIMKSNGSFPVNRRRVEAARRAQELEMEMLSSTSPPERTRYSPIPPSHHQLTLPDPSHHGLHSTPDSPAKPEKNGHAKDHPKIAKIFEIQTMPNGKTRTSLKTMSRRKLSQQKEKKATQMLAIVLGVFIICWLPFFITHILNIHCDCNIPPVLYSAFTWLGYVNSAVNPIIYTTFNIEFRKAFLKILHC
Data set [4] deals with T1, D(2) dopamine receptor. The data set is described as follows: Agonist activity at human recombinant D2 receptor expressed in HEK293 cells by FLIPR assay. Format: functional, cell-based. A digest of the protocol: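 Calcium flux (FLIPR) in HEK-293 cells coexpressing recombinant human D2L with chimeric Gqo5. Efficacy is the maximal response relative to 10 µM dopamine (100%). EC50 is the concentration giving half-maximal stimulation. Values are means (SEM, n ≥ 3).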

Data set [5] has as its target T2, D(4) dopamine receptor (Homo sapiens, UniProt P21917).
T2 sequence (P21917 whole entry): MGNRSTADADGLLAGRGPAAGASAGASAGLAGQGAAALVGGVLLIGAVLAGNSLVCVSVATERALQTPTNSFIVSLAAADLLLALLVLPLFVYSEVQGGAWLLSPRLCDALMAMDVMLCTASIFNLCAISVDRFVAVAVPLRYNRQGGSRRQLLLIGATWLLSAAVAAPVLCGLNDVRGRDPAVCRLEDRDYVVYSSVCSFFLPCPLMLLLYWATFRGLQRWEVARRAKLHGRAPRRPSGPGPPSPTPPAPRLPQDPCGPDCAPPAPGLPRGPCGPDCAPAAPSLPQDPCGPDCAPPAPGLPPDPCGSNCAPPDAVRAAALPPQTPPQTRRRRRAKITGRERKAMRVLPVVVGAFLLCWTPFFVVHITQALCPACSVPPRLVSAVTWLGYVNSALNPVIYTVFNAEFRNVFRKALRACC
The data set is described as follows: Activity at human recombinant D4.4 receptor expressed in HEK293 cells by FLIPR assay. Format: functional, cell-based.

For data set [6], the target named is T2, D(4) dopamine receptor. The data set is described as follows: Displacement of [3H]A-369508 from human recombinant D4.4 receptor expressed in HEK293 cell membrane. Type of data set: cell membranes. An outline of the steps:
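Competition binding against the D4-selective agonist radioligand [3H]-A-369508, using membranes from HEK-293 cells engineered to express human D4.4. Mean values (SEM, n ≥ 4).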

The target in data set [7] is T1, D(2) dopamine receptor. The data set is described as follows: Displacement of [125I]PIPAT from human recombinant D2L receptor expressed in HEK293 cells.
Data set [8] relates to Rattus norvegicus. The data set is described as follows: Activity against penile erection in Wistar rat at 0.1 umol/kg, sc. Format: functional. A digest of the protocol:
(§1)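 Male Wistar rats, dosed subcutaneously, were weighed and adapted to a red-lit testing room for 60 min; experiments ran between 9:00 a.m. and 3:00 p.m. Erections were counted by direct observation for 60 min after dosing. The share of animals with one or more erections was reported as incidence (percent), n = 8-30 rats.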

In data set [9] the test system is Rattus norvegicus. The data set is described as follows: Inhibition of (E)-1-(4-chlorophenyl)-3-(4-pyridin-2-ylpiperazin-1-yl)propan-1-one O-methyloxime-induced erectogenic effect in Wistar rat at 1 umol/kg, ip. Type of data set: functional, organism-based.
Data set [10] has as its system Rattus norvegicus. The data set is described as follows: Activity against penile erection in Wistar rat at 0.3 umol/kg, sc. Format: functional. A digest of the protocol:
as §1

Data set [11] concerns Rattus norvegicus. The data set is described as follows: Inhibition of (E)-1-(4-chlorophenyl)-3-(4-pyridin-2-ylpiperazin-1-yl)propan-1-one O-methyloxime-induced erectogenic effect in Wistar rat at 3 umol/kg, ip. Format: functional, organism-based.
Data set [12] deals with Rattus norvegicus. The data set is described as follows: Volume of distribution in rat at 1 mg/kg, sc. Type of data set: ADME, organism-based. Details: dose 1 mg/kg, route subcutaneous. Conditions: in vivo. A digest of the protocol:
(§2)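 Pharmacokinetics in rat and dog after a 1 mg/kg dose given subcutaneously or orally. Oral bioavailability (F, %), volume of distribution (Vβ, L/kg) and half-life (T1/2, h) were determined.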

The nature of data set [13]: Bioavailability in dog at 1 mg/kg, po. Format: ADME, organism-based, Canis lupus familiaris. Conditions: in vivo. A digest of the protocol: as §2
Data set [14] is described as follows: Bioavailability in rat at 1 mg/kg, sc. Type of data set: ADME, organism-based. Conditions: in vivo. A digest of the protocol: as §2
Data set [15] is described as follows: Half life in rat at 1 mg/kg, sc. Format: ADME, organism-based. Further details: dose 1 mg/kg, route subcutaneous. Conditions: in vivo. An outline of the steps:
as §2

Data set [16] in a line: Bioavailability in rat at 1 mg/kg, po. Format: ADME, organism-based. Conditions: in vivo. An outline of the steps: as §2
Data set [17] has as its system Canis familiaris. The data set is described as follows: Volume of distribution in dog at 1 mg/kg, sc. Format: ADME, organism-based, Canis lupus familiaris. Further details: dose 1 mg/kg, route subcutaneous. Conditions: in vivo. A digest of the protocol:
as §2

Data set [18] is described as follows: Half life in dog at 1 mg/kg, po. Conditions: in vivo. Format: ADME, organism-based, Canis lupus familiaris. Further details: dose 1 mg/kg, route oral. A digest of the protocol: as §2
Data set [19] concerns Rattus norvegicus. The data set is described as follows: Activity against penile erection in Wistar rat at 1.0 umol/kg, sc. Type of data set: functional. An outline of the steps: as §1
For data set [20], the system named is Mus musculus. The data set is described as follows: Lowering of ptosis in mouse at 10 umol/kg by Irvin test. Type of data set: functional, organism-based.
Data set [21] is filed under the species Canis familiaris. The data set is described as follows: Prolongation of canine cardiac Purkinje fiber repolarization. Format: functional, Canis lupus familiaris.
Data set [22] can be described thus: Half life in rat at 1 mg/kg, po. Format: ADME, organism-based. Details: dose 1 mg/kg, route oral. Conditions: in vivo. An outline of the steps: as §2
Data set [23] deals with Mustela putorius furo. The data set is described as follows: Emetic activity in ferret at 0.03 to 3 umol/kg, sc. Type of data set: functional, organism-based.
For data set [24], the system named is Mus musculus. The data set is described as follows: Lowering of hypoactivity in mouse at 10 umol/kg by Irvin test. Format: functional, organism-based.
Data set [25] has as its system Rattus norvegicus. The data set is described as follows: Activity against penile erection in Wistar rat at 0.03 umol/kg, sc. Format: functional. A digest of the protocol: as §1
The test system of data set [26] is Mus musculus. The data set is described as follows: Lowering of piloerection in mouse at 10 umol/kg by Irvin test. Format: functional, organism-based.
Data set [27] relates to Mus musculus. The data set is described as follows: Lowering of hypothermia in mouse at 10 umol/kg by Irvin test. Type of data set: functional, organism-based.

Results on 15 compounds are retold here after ChEMBL document CHEMBL1145336, “1-aryl-3-(4-pyridine-2-ylpiperazin-1-yl)propan-1-one oximes as potent dopamine D4 receptor agonists for the treatment of erectile dysfunction” (J Med Chem, 2006).

Structures are written as SMILES. The source made the active and inactive calls. No cut-off for these calls is given here.

For `O=c1[nH]c2ccccc2n1CCCN1CCC(n2c(=O)[nH]c3cc(Cl)ccc32)CC1`, the outcome in data set [1] was inactive.
Turning to `CO/N=C(/CCCN1CCN(c2ccccn2)CC1)c1ccc(F)cc1`, the Efficacy in data set [2] was 65%. Also, the IC50 in data set [3] was more than 10000 nM. The EC50 in data set [4] came to 366 nM; in [5], 33.5 nM.
On to `CO/N=C(\CCN1CCN(c2ccccn2)CC1)c1ccc(C)c(C)c1`, for which the IC50 in [3] was more than 10000 nM. The EC50 in data set [4] is more than 10000 nM; in [5] it was 108 nM. Also, the Ki in data set [6] was 27.5 nM; in [7], 137 nM. The compound further registered an Activity in [8] of 68%.
For the compound `O=C(CCCN1CCC(O)(c2ccc(Cl)cc2)CC1)c1ccc(F)cc1`, the outcome in [9] was Active.
For the compound `CO/N=C(\CCN1CCN(c2ccccn2)CC1)c1ccc(F)cc1`, in data set [10], the Activity came out at 50%. In addition, the IC50 in data set [3] is more than 10000 nM. In addition, the concentration for a half-maximal effect (EC50) in [4] was more than 10000 nM; in data set [5], 48.8 nM. Also, the Ki came to 14.2 nM in data set [6] and 168 nM in [7].
The compound `CCO/N=C(\CCN1CCN(c2ccccn2)CC1)c1ccccc1` had an Activity in [10] of 55%. The IC50 in [3] is more than 10000 nM. Also, the concentration for a half-maximal effect (EC50) was more than 10000 nM in data set [4] and 28.5 nM in data set [5]. Also, the values for the inhibition constant Ki in data set [6] and in data set [7] were 38 nM and 128 nM, respectively.
In [8], `CN1CCc2cccc3c2[C@H]1Cc1ccc(O)c(O)c1-3` [APOMORPHINE] returned an Activity of 85%.
Regarding `CN1CCN(C2=Nc3cc(Cl)ccc3Nc3ccccc32)CC1`, the result in data set [11] was Active.
As to `O/N=C(\CCN1CCN(c2ccccn2)CC1)c1ccccc1`, the results for the Vbeta in data set [12] and in data set [17] were 1 L/kg and 1.8 L/kg, respectively. Besides, the bioavailability was 0% in [13], 68.1% in [14] and 0% in data set [16]. The compound further gave an Activity in data set [10] of 60%. The concentration for half-maximal inhibition (IC50) in [3] is more than 10000 nM. Besides, the EC50 in [4] was more than 10000 nM; in data set [5], 4.4 nM. In [15], this compound had a half-life of 0.8 h. For the same compound, the Ki came out at 25.4 nM in [6] and 257 nM in data set [7].
The compound `CO/N=C(\CCN1CCN(c2ccccn2)CC1)c1ccc(Cl)c(Cl)c1` returned an Activity in data set [10] of 76%. Further, the IC50 in data set [3] was more than 10000 nM. Moreover, the figures for the EC50 in data set [4] and in data set [5] were more than 10000 nM and 542 nM, respectively. For the same compound, the results for the Ki in [6] and in [7] were 6.4 nM and 64.5 nM, respectively.
With `CO/N=C(\CCN1CCN(c2ccccn2)CC1)c1ccccc1`, in data set [3], the concentration for half-maximal inhibition (IC50) was more than 10000 nM. Besides, the concentration giving a half-maximal response (EC50) is more than 10000 nM in [4] and 32 nM in data set [5]. Besides, the inhibitory constant (Ki) in data set [6] turned out to be 22.8 nM; in [7], 172 nM. The compound further returned an Activity in data set [8] of 77%.
Turning to `CO/N=C(\CCN1CCN(c2ccccn2)CC1)c1cc(F)cc(F)c1`, the IC50 in [3] is more than 10000 nM. For the same compound, the EC50 was more than 10000 nM in [4] and 37.2 nM in data set [5]. The Ki in data set [6] is 110 nM; in data set [7], 132 nM. This compound also displayed an Activity in data set [8] of 68%.
Regarding `CO/N=C(\CCN1CCN(c2ccccn2)CC1)c1ccc(F)c(Cl)c1`, the Vbeta in data set [12] turned out to be 8.2 L/kg; in data set [17] it was 3.8 L/kg. Further, the bioavailability in data set [13] came out at 42.9%; in data set [16], 18.6%. The half-maximal inhibitory concentration (IC50) in data set [3] is more than 10000 nM. Moreover, the 50% effective concentration (EC50) in [4] is more than 10000 nM; in data set [5], 148 nM. This compound also showed a half-life in [18] of 6.1 h. Moreover, the Ki in data set [6] amounted to 71.2 nM; in data set [7], 171 nM. In addition, the Activity in data set [19] was found to be 85%.
Turning to `CO/N=C(\CN1CCN(c2ccccn2)CC1)c1ccc(F)cc1`, the Activity in data set [10] is reported as 77%. Also, in data set [3], the concentration for half-maximal inhibition (IC50) was more than 10000 nM. The EC50 is more than 10000 nM in [4] and 43.8 nM in data set [5]. The values for the Ki in data set [6] and in data set [7] were 2050 nM and 2530 nM, respectively.
As for `CO/N=C(\CCN1CCN(c2ccccn2)CC1)c1ccc(Cl)cc1`, the values for the Vbeta in data set [12] and in data set [17] were 4.3 L/kg and 4.8 L/kg, respectively. The bioavailability in data set [13] stood at 39.8%; in [14], 94.8%; in data set [16] it was 16.3%. Moreover, the result in data set [20], in [24], in [26] and in [27] was Active. For the same compound, the figures for the Activity in data set [21] and in data set [25] were 14.7% and 85%, respectively. Further, the IC50 in [3] is more than 10000 nM. Besides, the half-life is 2.3 h in data set [22], 6.2 h in data set [18] and 1.9 h in [15]. Moreover, the EC50 was more than 10000 nM in data set [4] and 37.6 nM in data set [5]. The outcome in [23] was inactive. Also, the Ki was determined as 38.2 nM in data set [6] and 63.8 nM in data set [7].
